ChEMBL document CHEMBL3758077, “Discovery of New Acid Ceramidase-Targeted Acyclic 5-Alkynyl and 5-Heteroaryl Uracil Nucleosides” (ACS Med Chem Lett, 2015)
Activity calls are given as the source filed them. The rule behind the calls is not given here.

Legend:
MCF7 [1] = assay: Antiproliferative activity against human MCF7 cells after 72 hrs by MTT assay; assay type: functional, cell-based; details: MCF7, 72 h
In short: (§1)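 Cells grown in vitro with test agent; growth inhibition read by MTT assay; IC50 taken as concentration inhibiting tumor cell proliferation by 50%.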

[2] = Antiproliferative activity against human SW620 cells after 72 hrs by MTT assay; assay type: functional, cell-based; details: SW-620, 72 h; in short: as §1
HeLa = assay: Antiproliferative activity against human HeLa cells after 72 hrs by MTT assay; assay type: functional, cell-based; in short: as §1
BJ = assay: Antiproliferative activity against human BJ cells after 72 hrs by MTT assay; assay type: cell-based; in short: as §1
MCF7 [3] = assay: Induction of apoptosis in human MCF7 cells assessed as early apoptotic cells at IC50 after 24 hrs by annexinV/propidium iodide staining based fluorescence analysis (reference value: 8.7 %); assay type: functional
MCF7 [4] = assay: Induction of apoptosis in human MCF7 cells assessed as late apoptotic cells at IC50 after 24 hrs by annexinV/propidium iodide staining based fluorescence analysis (reference value: 7.5 %); assay type: functional
MCF7 [5] = assay: Induction of apoptosis in human MCF7 cells assessed as necrotic cells at IC50 after 24 hrs by annexinV/propidium iodide staining based fluorescence analysis (reference value: 9.4 %); assay type: functional
MCF7 [6] = assay: Induction of apoptosis in human MCF7 cells assessed as early apoptotic cells at IC50 after 48 hrs by annexinV/propidium iodide staining based fluorescence analysis (reference value: 36.1 %); assay type: functional
MCF7 [7] = assay: Induction of apoptosis in human MCF7 cells assessed as late apoptotic cells at IC50 after 48 hrs by annexinV/propidium iodide staining based fluorescence analysis (reference value: 27.7 %); assay type: functional
MCF7 [8] = assay: Induction of apoptosis in human MCF7 cells assessed as necrotic cells at IC50 after 48 hrs by annexinV/propidium iodide staining based fluorescence analysis (reference value: 25.4 %); assay type: functional
MCF7 [9] = assay: Effect on SK1 expression in human MCF7 cells at IC50 after 24 hrs by western blot analysis; assay type: functional, cell-based
MCF7 [10] = assay: Downregulation of ASAH1 expression in human MCF7 cells at IC50 after 24 hrs by western blot analysis; assay type: functional, cell-based
[11] = target: T1, 17-beta-hydroxysteroid dehydrogenase type 1 (Homo sapiens) (UniProt P14061); assay: Inhibition of 17beta-HSD1 in human MCF7 cells at IC50 after 24 hrs by ELISA; assay type: cell-based
T1 sequence (whole entry): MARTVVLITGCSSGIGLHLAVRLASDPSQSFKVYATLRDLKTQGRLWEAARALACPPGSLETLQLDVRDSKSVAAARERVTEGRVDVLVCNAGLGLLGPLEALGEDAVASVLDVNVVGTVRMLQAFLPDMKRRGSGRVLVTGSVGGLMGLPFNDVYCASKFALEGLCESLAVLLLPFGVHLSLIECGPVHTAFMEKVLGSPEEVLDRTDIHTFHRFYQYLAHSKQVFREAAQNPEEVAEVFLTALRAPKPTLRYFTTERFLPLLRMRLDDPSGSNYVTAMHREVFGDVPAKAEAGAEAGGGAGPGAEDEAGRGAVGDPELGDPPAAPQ

[12] = target: T1, 17-beta-hydroxysteroid dehydrogenase type 1 (Homo sapiens); assay: Inhibition of 17beta-HSD1 in human MCF7 cells at 5XIC50 after 24 hrs by ELISA; assay type: cell-based

SMILES | IC50 (MCF7 [1]) | IC50 [2] | IC50 (HeLa) | IC50 (BJ) | Activity (MCF7 [3]) | Activity (MCF7 [4]) | Activity (MCF7 [5]) | Activity (MCF7 [6]) | Activity (MCF7 [7]) | Activity (MCF7 [8]) | Activity (MCF7 [9]) | inhibition (MCF7 [10]) | inhibition [11] | inhibition [12]
CCCCCCCCC#Cc1cn(CCC(CO)CO)c(=O)[nH]c1=O | 40.3 µM | > 100 µM | 58.9 µM | – | – | – | – | – | – | – | – | – | – | –
O=c1[nH]c(=O)n(CCC(CO)CO)cc1-c1ccco1 | < 0.01 µM | > 100 µM | > 100 µM | 0.5 µM | 20.4% | 19.7% | 34% | 39.3% | 18% | 28.7% | inactive | inactive | inactive | inactive
CC(=O)OCC(CCn1cc(C#Cc2cc(F)cc(F)c2)c(=O)n(C(=O)c2ccccc2)c1=O)COC(C)=O | 28.9 µM | > 100 µM | 64.5 µM | 46.6 µM | – | – | – | – | – | – | – | – | – | –
O=c1[nH]c(=O)n(CCC(CO)CO)cc1C#CCc1ccccc1 | > 100 µM | 72.4 µM | 63.8 µM | > 100 µM | – | – | – | – | – | – | – | – | – | –
CC(=O)OCC(CCn1cc(C#CC2CC2)c(=O)n(C(=O)c2ccccc2)c1=O)COC(C)=O | 0.1 µM | > 100 µM | > 100 µM | 0.3 µM | 10.9% | 36.6% | 34.1% | 20.9% | 24.4% | 31.6% | inactive | Active | – | –
O=c1[nH]cc(F)c(=O)[nH]1 [FLUOROURACIL] | 0.09 µM | 0.79 µM | > 100 µM | – | – | – | – | – | – | – | – | – | – | –
CCCCCCCCC#Cc1cn(CCC(COC(C)=O)COC(C)=O)c(=O)n(C(=O)c2ccccc2)c1=O | 28.9 µM | 65.8 µM | 32.4 µM | > 100 µM | – | – | – | – | – | – | – | – | – | –
CCCCCc1ccc(C#Cc2cn(CCC(COC(C)=O)COC(C)=O)c(=O)n(C(=O)c3ccccc3)c2=O)cc1 | 0.1 µM | > 100 µM | 79.1 µM | 17.6 µM | 41.7% | 28.3% | 34.6% | 28.2% | 24.1% | 37.9% | inactive | Active | – | –
CC(=O)OCC(CCn1cc(C#CCCCCl)c(=O)n(C(=O)c2ccccc2)c1=O)COC(C)=O | 21 µM | > 100 µM | 52.8 µM | – | – | – | – | – | – | – | – | – | – | –
CC(C)(C)C#Cc1cn(CCC(CO)CO)c(=O)[nH]c1=O | 95.9 µM | > 100 µM | > 100 µM | 58.2 µM | – | – | – | – | – | – | – | – | – | –
O=c1[nH]c(=O)n(CCC(CO)CO)cc1C#Cc1ccc(Br)cc1 | 46 µM | > 100 µM | 67.7 µM | > 100 µM | – | – | – | – | – | – | – | – | – | –
O=c1[nH]c(=O)n(CCC(CO)CO)cc1C#Cc1cc(F)cc(F)c1 | 63.1 µM | > 100 µM | 31.2 µM | > 100 µM | – | – | – | – | – | – | – | – | – | –
CC(=O)OCC(CCn1cc(C#Cc2ccc(Br)cc2)c(=O)n(C(=O)c2ccccc2)c1=O)COC(C)=O | 28.9 µM | > 100 µM | 47.2 µM | 37.6 µM | – | – | – | – | – | – | – | – | – | –
O=c1[nH]c(=O)n(CCC(CO)CO)cc1-c1cccs1 | 6 µM | > 100 µM | 7.8 µM | – | 32.8% | 33.6% | 26.2% | 54.9% | 22.9% | 13.1% | inactive | inactive | Active | Active
CC(=O)OCC(CCn1cc(C#CC(C)(C)C)c(=O)n(C(=O)c2ccccc2)c1=O)COC(C)=O | 67.1 µM | > 100 µM | 71.5 µM | 36.9 µM | – | – | – | – | – | – | – | – | – | –
CC(=O)OCC(CCn1cc(C#CCc2ccccc2)c(=O)n(C(=O)c2ccccc2)c1=O)COC(C)=O | 26.8 µM | 36.4 µM | 29.9 µM | – | – | – | – | – | – | – | – | – | – | –
CCCCCC#Cc1cn(CCC(COC(C)=O)COC(C)=O)c(=O)n(C(=O)c2ccccc2)c1=O | 62.2 µM | 40.7 µM | 53.7 µM | – | – | – | – | – | – | – | – | – | – | –
O=c1[nH]c(=O)n(CCC(CO)CO)cc1C#CCCCCl | 35.2 µM | > 100 µM | > 100 µM | – | – | – | – | – | – | – | – | – | – | –
O=c1[nH]c(=O)n(CCC(CO)CO)cc1C#CC1CC1 | > 100 µM | > 100 µM | > 100 µM | – | – | – | – | – | – | – | – | – | – | –
CCCCCC#Cc1cn(CCC(CO)CO)c(=O)[nH]c1=O | 37.8 µM | > 100 µM | 76.3 µM | – | – | – | – | – | – | – | – | – | – | –
CCCCCc1ccc(C#Cc2cn(CCC(CO)CO)c(=O)[nH]c2=O)cc1 | 26.8 µM | > 100 µM | 48.2 µM | – | – | – | – | – | – | – | – | – | – | –
